Experimental findings from ChEMBL document CHEMBL4706530, “Synthesis, inhibitory activity and in silico docking of dual COX/5-LOX inhibitors with quinone and resorcinol core” (Eur J Med Chem, 2020) are described below.

Calls of active or inactive are those of the source. The rule behind the calls is not given here. Bounds are passed on as bounds.

Assay [1] addresses T1, Prostaglandin G/H synthase 1 (Ovis aries, UniProt P05979).
T1 sequence (P05979 whole entry): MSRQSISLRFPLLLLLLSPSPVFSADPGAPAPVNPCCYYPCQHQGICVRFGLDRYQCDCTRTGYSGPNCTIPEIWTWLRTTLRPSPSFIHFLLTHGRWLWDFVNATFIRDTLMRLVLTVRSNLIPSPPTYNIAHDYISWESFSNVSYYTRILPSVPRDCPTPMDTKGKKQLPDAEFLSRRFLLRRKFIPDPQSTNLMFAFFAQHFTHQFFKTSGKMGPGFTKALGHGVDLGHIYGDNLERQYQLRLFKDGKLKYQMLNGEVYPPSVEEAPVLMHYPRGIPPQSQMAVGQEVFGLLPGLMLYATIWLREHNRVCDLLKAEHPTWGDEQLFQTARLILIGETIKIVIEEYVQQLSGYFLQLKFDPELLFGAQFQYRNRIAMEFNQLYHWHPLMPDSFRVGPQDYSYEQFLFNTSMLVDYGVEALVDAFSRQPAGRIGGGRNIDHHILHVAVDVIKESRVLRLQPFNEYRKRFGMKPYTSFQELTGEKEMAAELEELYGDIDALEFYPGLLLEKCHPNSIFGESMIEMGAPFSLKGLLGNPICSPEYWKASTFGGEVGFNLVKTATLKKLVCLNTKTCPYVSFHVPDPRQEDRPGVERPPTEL
The assay is described as follows: Inhibition of ovine COX-1 assessed as reduction in PGE2 level using 10 uM arachidonic acid as substrate preincubated with enzyme for 5 mins followed by substrate addition and measured after 20 mins by ELISA. A digest of the protocol: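 Enzyme in 100 mM Tris pH 8.0 with 5 µM porcine hematin, 18 mM L-epinephrine and 50 µM Na2EDTA. Compound in DMSO (DMSO blank) 5 min at room temperature. Arachidonic acid (10 µM) added, 20 min at 37°C. Stopped with 10% formic acid, diluted 1:15, PGE2 measured by ELISA at 405 nm as % inhibition versus blank. At least three experiments in at least duplicate. Non-active below 50% inhibition at 20 µM.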
For orientation: ELISA stands for enzyme-linked immunosorbent assay.

The target in assay [2] is T2, Prostaglandin G/H synthase 2 (Homo sapiens, UniProt P35354).
T2 sequence (P35354 whole entry): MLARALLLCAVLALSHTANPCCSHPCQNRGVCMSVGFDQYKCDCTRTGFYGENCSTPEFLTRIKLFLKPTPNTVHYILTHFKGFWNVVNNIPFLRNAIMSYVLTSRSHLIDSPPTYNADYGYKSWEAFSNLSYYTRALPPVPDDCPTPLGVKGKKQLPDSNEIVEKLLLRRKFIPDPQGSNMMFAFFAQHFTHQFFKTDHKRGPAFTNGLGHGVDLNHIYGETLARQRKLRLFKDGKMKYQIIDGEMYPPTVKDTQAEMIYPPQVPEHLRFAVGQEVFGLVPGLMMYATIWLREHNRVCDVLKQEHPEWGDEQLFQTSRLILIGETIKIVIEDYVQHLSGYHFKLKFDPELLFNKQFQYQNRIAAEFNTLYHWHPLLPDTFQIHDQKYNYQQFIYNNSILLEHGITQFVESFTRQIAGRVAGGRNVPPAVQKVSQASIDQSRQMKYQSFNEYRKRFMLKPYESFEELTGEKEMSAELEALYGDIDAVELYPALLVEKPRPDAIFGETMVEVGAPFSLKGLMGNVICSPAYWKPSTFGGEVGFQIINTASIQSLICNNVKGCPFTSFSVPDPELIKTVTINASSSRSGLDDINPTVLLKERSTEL
Nature of the assay: Inhibition of human recombinant COX-2 assessed as reduction in PGE2 level using 10 uM arachidonic acid as substrate preincubated with enzyme for 5 mins followed by substrate addition and measured after 20 mins by ELISA.

Assay [3] in a line: Selectivity index, ratio of IC50 for ovine COX-1 to IC50 for human recombinant COX-2.
Assay [4] addresses T3, Polyunsaturated fatty acid 5-lipoxygenase (Homo sapiens, UniProt P09917).
T3 sequence (P09917 whole entry): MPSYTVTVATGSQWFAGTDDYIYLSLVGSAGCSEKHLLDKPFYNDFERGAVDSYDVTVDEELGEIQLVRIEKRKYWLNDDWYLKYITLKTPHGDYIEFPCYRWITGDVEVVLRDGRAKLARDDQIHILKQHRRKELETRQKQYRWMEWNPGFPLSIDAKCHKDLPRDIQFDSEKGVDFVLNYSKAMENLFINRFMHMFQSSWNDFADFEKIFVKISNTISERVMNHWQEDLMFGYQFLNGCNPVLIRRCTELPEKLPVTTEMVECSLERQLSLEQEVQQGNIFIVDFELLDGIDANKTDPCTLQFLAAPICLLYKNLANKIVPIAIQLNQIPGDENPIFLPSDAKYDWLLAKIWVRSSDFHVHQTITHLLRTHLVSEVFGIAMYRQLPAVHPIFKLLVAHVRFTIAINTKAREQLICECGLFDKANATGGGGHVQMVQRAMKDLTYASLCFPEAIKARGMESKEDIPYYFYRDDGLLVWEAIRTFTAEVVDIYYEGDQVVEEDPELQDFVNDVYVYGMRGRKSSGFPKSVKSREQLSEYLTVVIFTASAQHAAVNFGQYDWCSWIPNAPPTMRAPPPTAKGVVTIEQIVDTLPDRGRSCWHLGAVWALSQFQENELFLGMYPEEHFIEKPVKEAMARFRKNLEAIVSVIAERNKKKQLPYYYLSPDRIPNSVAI
Nature of the assay: Inhibition of human recombinant 5-LOX assessed as reduction in LTB4 level using 800 uM arachidonic acid as substrate preincubated with enzyme for 10 mins followed by substrate addition and measured after 10 mins by ELISA. A digest of the protocol: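 Human recombinant 5-LOX, 1 unit per reaction, in PBS pH 7.4 containing 1 mM Na2EDTA and 200 µM ATP. Compound in DMSO (DMSO blank) held 10 min at 4°C. CaCl2 added, reaction started with arachidonic acid (800 µM solution) for 10 min at 37°C. Formic acid stop, 1:15 dilution, LTB4 measured by ELISA as % inhibition versus blank. At least three experiments in at least duplicate.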

The target in assay [5] is T1, Prostaglandin G/H synthase 1. The assay is described as follows: Competitive inhibition of ovine COX-1 assessed as reduction in PGE2 level using 50 nM arachidonic acid as substrate preincubated with enzyme for 5 mins followed by substrate addition and measured after 20 mins by ELISA. A digest of the protocol:
(§1)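 Substrate-dependence test. Enzyme in 100 mM Tris pH 8.0 with 5 µM porcine hematin, 18 mM L-epinephrine and 50 µM Na2EDTA. Compound in DMSO (DMSO blank) preincubated 5 min at room temperature. Arachidonic acid added to final 50, 250 or 1250 nM, then 20 min at 37°C. Stopped with 10% formic acid, diluted 1:15, PGE2 quantified by ELISA at 405 nm. Inhibition calculated versus blank at the same AA level.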

The target is the same in assay [6]. The assay is described as follows: Competitive inhibition of ovine COX-1 assessed as reduction in PGE2 level using 250 nM arachidonic acid as substrate preincubated with enzyme for 5 mins followed by substrate addition and measured after 20 mins by ELISA. The method in brief: as §1
For assay [7] the target is unchanged. The assay is described as follows: Competitive inhibition of ovine COX-1 assessed as reduction in PGE2 level using 1250 nM arachidonic acid as substrate preincubated with enzyme for 5 mins followed by substrate addition and measured after 20 mins by ELISA. A digest of the protocol:
as §1

Assay [8] concerns the target T3, Polyunsaturated fatty acid 5-lipoxygenase. The assay is described as follows: Inhibition of human recombinant 5-LOX assessed as reduction in LTB4 level using 5 to 80 uM arachidonic acid as substrate preincubated with enzyme for 10 mins followed by substrate addition and measured after 10 mins by ELISA. A digest of the protocol:
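Human recombinant 5-LOX, 1 unit per reaction, in PBS pH 7.4 with 1 mM Na2EDTA and 200 µM ATP. Compound in DMSO preincubated 10 min at 4°C. CaCl2 added, then arachidonic acid at final 5, 20 or 80 µM, 10 min at 37°C. Stopped with 10% formic acid, diluted 1:15, LTB4 measured by ELISA. Inhibition calculated versus blank at the matching AA level.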

Assay [9] is described as follows: Antioxidant activity assessed as radical scavenging activity at 400 uM measured after 30 mins by DPPH assay. The class given is functional. The method in brief:
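Test compounds in methanol, two-fold serial dilution to final 3.125–400 µM, incubated 30 min with DPPH in methanol (stated final […]) at room temperature in the dark. Absorbance read at 517 nm. Trolox and L-ascorbic acid served as positive references. Activity expressed as EC50.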
A general note: The DPPH test is a chemical assay of radical scavenging.

For orientation: IC50 means the point on the concentration scale where inhibition reaches its midpoint. Regarding `CCCCCCCCCCCC1=CC(=O)C=C(OC)C1=O`, the IC50 in [1] was 1070 nM; in assay [2], 570 nM; in [4], 340 nM; in [5], 800 nM; in assay [6], 2770 nM; in assay [7] it was > 20000 nM. For the same compound, the IC50 in [8] worked out at 710 nM. Further, in [3], the Ratio IC50 was found to be 1.88. Besides, the outcome in assay [9] was inactive.
